According to ChEMBL document CHEMBL1123688, “Synthesis of 7,12-dihydropyrido[3,4-b:5,4-b']diindoles. A novel class of rigid, planar benzodiazepine receptor ligands” (J Med Chem, 1987):
Calls of active or inactive are those of the source. No cut-off for these calls is given here.

Test system: Mus musculus
Experiment: Convulsant effect in mice treated with subconvulsant (pentylenetetrazole) PTZ (40 mg/kg), ineffective at 30 mg/kg
Assay type: functional, organism-based
Design: dose 30 mg/kg

Structure (SMILES)	ED50
Clc1ccc2c(c1)[nH]c1c2ncc2[nH]c3ccccc3c21	inactive
Fc1ccc2[nH]c3c4c5ccccc5nc-4c[nH]c3c2c1	inactive

Test system: Mus musculus
Experiment: Convulsant effect in mice treated with subconvulsant (pentylenetetrazole) PTZ (40 mg/kg)
Assay type: functional

Structure (SMILES)	ED50 [mg/kg]
c1ccc2c(c1)[nH]c1c2ncc2[nH]c3ccccc3c21	15.1
COc1ccc2c(c1)[nH]c1c2ncc2[nH]c3ccccc3c21	7

Biological target: GABA-A receptor; anion channel
Experiment: Inhibition of [3H]-diazepam binding to GABA-A benzodiazepine receptor of rat cerebral cortical membranes
Assay type: cell membranes, Membrane

Structure (SMILES)	IC50 [nM]
COc1ccc2[nH]c3c4c5ccccc5nc-4c[nH]c3c2c1	890
c1ccc2c(c1)[nH]c1c2ncc2[nH]c3ccccc3c21	4
Clc1cccc2c1[nH]c1c3c4ccccc4nc-3c[nH]c12	80
Clc1ccc2c(c1)[nH]c1c2ncc2[nH]c3ccccc3c21	10
Fc1ccc2[nH]c3c4c5ccccc5nc-4c[nH]c3c2c1	16
Clc1cccc2[nH]c3c4c5ccccc5nc-4c[nH]c3c12	715
Clc1ccc2[nH]c3c4c5ccccc5nc-4c[nH]c3c2c1	2150
Fc1cccc2c1[nH]c1c3c4ccccc4nc-3c[nH]c12	12
Fc1ccc2c(c1)[nH]c1c3c4ccccc4nc-3c[nH]c12	7
COc1ccc2c(c1)[nH]c1c2ncc2[nH]c3ccccc3c21	8

Test system: Mus musculus
Experiment: Antagonism of Diazepam (2.5 mg/kg) anticonvulsant effect in mice treated with (pentylenetetrazole) PTZ (80 mg/kg)
Assay type: functional
How it was run: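 Adult male NIH-colony mice (20-25 g), groups of 10, got graded ip doses of test agent or vehicle (0.1 mL). Diazepam 2.5 mg/kg ip followed 15 min later, then PTZ 80 mg/kg 15 min after that. Score: tonic-clonic convulsions. ED50 = dose that blocks diazepam's anticonvulsant effect in 50% of mice.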

Structure (SMILES)	ED50 [mg/kg]
c1ccc2c(c1)[nH]c1c2ncc2[nH]c3ccccc3c21	21.3
Clc1ccc2c(c1)[nH]c1c2ncc2[nH]c3ccccc3c21	2.5
Fc1ccc2[nH]c3c4c5ccccc5nc-4c[nH]c3c2c1	24
COc1ccc2c(c1)[nH]c1c2ncc2[nH]c3ccccc3c21	3.9

Species on record: Mus musculus
Experiment: In vitro ability to induce convulsions in mice

Structure (SMILES)	ED50 [mg/kg]
CN1C(=O)CN=C(c2ccccc2)c2cc(Cl)ccc21 [DIAZEPAM]	3.4

Test system: Mus musculus
Experiment: Protection of mice against maximal electroshock (MES)-induced convulsions after administration of 38 mg/kg
Assay type: functional

Structure (SMILES)	Survivors [%]
CN1C(=O)CN=C(c2ccccc2)c2cc(Cl)ccc21 [DIAZEPAM]	100
